Assay results published in ChEMBL document CHEMBL3779840, “Discovery of 2-((3-Amino-4-methylphenyl)amino)-N-(2-methyl-5-(3-(trifluoromethyl)benzamido)phenyl)-4-(methylamino)pyrimidine-5-carboxamide (CHMFL-ABL-053) as a Potent, Selective, and Orally Available BCR-ABL/SRC/p38 Kinase Inhibitor for Chronic Myeloid Leukemia” (J Med Chem, 2016).
Calls of active or inactive are those of the source. The rule behind the calls is not given here.

Legend:
K562 [1] = test: Antiproliferative activity against human K562 cells assessed as cell viability after 72 hrs by CellTiter-Glo or CCK-8 assay; format: functional; settings: K562, 72 h
[2] = biological target: Discoidin domain-containing receptor 2 (Homo sapiens, UniProt Q16832); test: Inhibition of recombinant human GST-tagged DDR2 expressed in Baculovirus expression system
How it was run: (§1)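 IC50 values were determined with the Invitrogen SelectScreen biochemical kinase assay.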

[3] = biological target: Mast/stem cell growth factor receptor Kit (Homo sapiens, UniProt P10721); test: Inhibition of His-tagged recombinant human c-Kit […] expressed in mammalian expression system
Mast/stem cell growth factor receptor Kit, sequence (P10721 whole entry): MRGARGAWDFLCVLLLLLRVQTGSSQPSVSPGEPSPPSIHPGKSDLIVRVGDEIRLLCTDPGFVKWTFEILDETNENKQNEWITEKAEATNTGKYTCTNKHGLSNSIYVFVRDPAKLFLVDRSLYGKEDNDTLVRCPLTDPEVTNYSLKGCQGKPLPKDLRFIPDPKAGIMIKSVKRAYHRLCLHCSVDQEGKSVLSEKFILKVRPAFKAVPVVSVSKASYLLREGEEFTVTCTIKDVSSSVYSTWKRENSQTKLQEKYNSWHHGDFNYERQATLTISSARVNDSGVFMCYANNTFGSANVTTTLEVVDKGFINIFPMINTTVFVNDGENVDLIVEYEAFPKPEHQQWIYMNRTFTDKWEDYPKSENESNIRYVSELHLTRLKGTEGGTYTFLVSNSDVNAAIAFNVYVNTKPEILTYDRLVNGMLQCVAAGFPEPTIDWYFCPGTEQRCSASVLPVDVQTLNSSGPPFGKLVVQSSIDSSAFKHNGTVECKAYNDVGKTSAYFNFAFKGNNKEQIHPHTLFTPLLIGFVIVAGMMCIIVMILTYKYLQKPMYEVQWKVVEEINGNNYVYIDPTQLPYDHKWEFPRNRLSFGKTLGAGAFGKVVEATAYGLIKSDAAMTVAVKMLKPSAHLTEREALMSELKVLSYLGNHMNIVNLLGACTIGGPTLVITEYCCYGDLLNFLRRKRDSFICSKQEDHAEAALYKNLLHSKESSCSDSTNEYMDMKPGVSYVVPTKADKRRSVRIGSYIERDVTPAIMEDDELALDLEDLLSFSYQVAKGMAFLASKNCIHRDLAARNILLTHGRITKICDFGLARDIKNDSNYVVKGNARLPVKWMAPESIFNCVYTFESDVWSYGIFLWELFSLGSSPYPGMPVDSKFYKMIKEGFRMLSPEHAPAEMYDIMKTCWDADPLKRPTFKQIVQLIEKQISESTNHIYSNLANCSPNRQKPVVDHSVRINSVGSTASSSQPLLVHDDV

[4] = biological target: T1, Mitogen-activated protein kinase 14 (Homo sapiens, UniProt Q16539); test: Inhibition of full length recombinant GST-tagged human p38-alpha expressed in Escherichia coli; how it was run: as §1
T1 sequence (Q16539 whole entry): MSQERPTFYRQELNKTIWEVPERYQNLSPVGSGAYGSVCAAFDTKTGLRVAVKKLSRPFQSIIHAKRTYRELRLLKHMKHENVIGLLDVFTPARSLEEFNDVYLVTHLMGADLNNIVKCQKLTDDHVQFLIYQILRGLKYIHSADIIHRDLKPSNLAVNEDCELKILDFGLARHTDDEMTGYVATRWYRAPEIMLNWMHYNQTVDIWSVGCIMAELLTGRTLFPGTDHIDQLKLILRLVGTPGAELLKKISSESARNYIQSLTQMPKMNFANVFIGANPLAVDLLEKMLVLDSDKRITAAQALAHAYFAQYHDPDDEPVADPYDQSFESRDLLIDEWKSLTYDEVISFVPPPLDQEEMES

[5] = Antiproliferative activity against human MOLM14 cells assessed as cell viability after 72 hrs by CellTiter-Glo or CCK-8 assay; format: functional; settings: MOLM-14, 72 h
[6] = biological target: T2, Bcr/Abl fusion protein (Homo sapiens) (UniProt P00519+P11274); test: Inhibition of BCR/ABL in human K562 cells assessed as downregulation of CrkL phosphorylation at […] site after 1 hr by immunoblotting method; format: cell-based
T2 sequence (P00519 whole entry, looked up, the tested form may be a part): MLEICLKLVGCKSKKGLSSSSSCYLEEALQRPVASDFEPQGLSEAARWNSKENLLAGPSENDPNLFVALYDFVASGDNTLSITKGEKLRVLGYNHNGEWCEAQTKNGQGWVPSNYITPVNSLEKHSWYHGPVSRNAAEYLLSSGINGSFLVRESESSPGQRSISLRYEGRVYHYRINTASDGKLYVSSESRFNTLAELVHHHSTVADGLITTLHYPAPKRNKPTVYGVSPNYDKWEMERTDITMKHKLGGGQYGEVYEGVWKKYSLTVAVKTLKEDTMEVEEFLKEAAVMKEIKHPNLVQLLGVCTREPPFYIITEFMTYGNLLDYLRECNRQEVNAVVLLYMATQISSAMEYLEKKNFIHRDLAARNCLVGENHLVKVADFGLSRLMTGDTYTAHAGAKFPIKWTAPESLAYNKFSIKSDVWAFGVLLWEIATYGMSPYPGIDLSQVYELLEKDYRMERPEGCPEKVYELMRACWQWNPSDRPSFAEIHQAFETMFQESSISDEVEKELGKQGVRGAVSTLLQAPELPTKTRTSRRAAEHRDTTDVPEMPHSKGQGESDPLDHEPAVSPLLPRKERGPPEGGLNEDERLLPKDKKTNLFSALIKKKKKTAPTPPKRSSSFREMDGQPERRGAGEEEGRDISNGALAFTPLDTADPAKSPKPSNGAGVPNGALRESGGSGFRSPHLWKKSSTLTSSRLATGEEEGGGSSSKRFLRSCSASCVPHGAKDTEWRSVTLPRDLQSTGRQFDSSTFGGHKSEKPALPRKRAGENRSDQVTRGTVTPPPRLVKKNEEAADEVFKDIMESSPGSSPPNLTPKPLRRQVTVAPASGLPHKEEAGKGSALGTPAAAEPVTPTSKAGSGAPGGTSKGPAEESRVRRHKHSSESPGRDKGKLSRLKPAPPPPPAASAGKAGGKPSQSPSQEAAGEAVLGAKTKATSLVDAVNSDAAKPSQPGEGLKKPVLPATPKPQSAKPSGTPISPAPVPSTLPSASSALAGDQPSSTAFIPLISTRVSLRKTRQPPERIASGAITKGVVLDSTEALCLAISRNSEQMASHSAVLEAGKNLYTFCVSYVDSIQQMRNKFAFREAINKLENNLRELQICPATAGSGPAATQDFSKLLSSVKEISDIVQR
T2 sequence (P11274 whole entry, looked up, the tested form may be a part): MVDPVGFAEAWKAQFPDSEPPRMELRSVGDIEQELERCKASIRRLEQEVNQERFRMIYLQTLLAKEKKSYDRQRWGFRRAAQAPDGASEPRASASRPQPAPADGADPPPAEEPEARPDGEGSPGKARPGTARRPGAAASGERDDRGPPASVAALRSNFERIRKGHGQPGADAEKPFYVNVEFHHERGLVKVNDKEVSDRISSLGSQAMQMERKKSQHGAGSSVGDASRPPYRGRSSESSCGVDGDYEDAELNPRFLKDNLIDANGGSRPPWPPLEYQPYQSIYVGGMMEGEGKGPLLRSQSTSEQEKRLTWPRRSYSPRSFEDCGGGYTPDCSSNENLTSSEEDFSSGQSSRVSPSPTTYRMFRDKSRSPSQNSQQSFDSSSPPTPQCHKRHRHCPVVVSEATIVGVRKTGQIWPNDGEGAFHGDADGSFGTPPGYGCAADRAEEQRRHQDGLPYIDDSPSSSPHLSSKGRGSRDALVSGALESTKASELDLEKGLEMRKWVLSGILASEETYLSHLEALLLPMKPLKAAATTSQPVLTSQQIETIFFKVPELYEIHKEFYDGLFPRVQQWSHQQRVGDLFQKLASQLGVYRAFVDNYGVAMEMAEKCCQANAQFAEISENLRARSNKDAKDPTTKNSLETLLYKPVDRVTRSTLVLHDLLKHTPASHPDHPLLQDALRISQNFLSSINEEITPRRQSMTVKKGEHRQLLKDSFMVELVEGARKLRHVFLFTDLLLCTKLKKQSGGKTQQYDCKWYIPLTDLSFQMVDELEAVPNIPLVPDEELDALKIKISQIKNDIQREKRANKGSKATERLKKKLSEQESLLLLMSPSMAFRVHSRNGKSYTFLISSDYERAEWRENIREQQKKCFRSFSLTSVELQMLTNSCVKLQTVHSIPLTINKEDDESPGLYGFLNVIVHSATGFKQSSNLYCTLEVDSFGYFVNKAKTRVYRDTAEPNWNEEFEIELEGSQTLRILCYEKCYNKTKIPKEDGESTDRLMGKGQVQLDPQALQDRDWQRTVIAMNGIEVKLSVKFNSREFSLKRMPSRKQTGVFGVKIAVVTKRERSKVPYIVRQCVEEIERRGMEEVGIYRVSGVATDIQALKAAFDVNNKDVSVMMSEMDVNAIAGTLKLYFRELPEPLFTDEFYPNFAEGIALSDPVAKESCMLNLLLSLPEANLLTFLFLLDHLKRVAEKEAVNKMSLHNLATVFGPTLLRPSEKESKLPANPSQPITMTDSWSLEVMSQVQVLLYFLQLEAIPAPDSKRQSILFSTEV
How it was run: (§2)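 KU812, K562 and MEG-01 cells were exposed to compound at the indicated concentrations for 1 h. Whole-cell lysates were then analysed by Western blot for phosphorylated signaling proteins.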

[7] = biological target: T2, Bcr/Abl fusion protein (Homo sapiens); test: Inhibition of BCR/ABL in human MEG01 cells assessed as downregulation of ERK phosphorylation at Thr202/Tyr204 site after 1 hr by immunoblotting method; format: cell-based; settings: MEG-01; how it was run: as §2
[8] = biological target: T1, Mitogen-activated protein kinase 14; test: Inhibition of P38-alpha phosphorylation in human KU812 cells at 0.01 to 3 uM after 1 hr by immunoblotting method; format: cell-based; how it was run: as §2
[9] = biological target: T3, Proto-oncogene tyrosine-protein kinase Src (Homo sapiens, UniProt P12931); test: Inhibition of SRC phosphorylation in human KU812 cells at 0.01 to 3 uM after 1 hr by immunoblotting method; format: cell-based
T3 sequence (P12931 2-536 limits assumed): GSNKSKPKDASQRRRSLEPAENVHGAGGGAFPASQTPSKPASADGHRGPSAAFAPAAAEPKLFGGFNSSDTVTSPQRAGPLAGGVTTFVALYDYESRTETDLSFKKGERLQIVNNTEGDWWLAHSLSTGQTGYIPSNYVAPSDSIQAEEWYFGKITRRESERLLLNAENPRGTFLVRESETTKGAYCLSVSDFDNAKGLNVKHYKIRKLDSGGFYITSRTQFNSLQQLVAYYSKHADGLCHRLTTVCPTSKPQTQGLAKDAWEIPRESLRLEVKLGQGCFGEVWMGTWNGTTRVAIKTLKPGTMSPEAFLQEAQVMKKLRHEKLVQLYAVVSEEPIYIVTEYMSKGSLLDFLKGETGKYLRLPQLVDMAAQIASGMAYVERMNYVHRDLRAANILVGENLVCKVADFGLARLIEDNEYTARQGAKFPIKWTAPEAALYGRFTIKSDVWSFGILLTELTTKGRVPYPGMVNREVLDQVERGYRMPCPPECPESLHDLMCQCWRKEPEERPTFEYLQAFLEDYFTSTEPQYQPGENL
How it was run: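 Cells were treated for 1 h at the indicated concentrations. Whole-cell lysates were then analysed by Western blot for phosphorylation of signalling proteins in the BCR-ABL pathway.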

[10] = Cmax in Sprague-Dawley rat at 10 mg/kg, po; format: ADME, organism-based; design: dose 10 mg/kg, route oral; settings: in vivo
[11] = AUC(0 to t) in Sprague-Dawley rat at 1 mg/kg, iv; format: ADME, organism-based; settings: in vivo
Mus musculus = test: Toxicity in nu/nu mouse xenografted with K562 cells assessed as mortality at 25 and 50 mg/kg/day, qd administered through oral gavage for 16 days measured every day during compound dosing; format: organism-based; settings: in vivo, 384 h
How it was run: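 Female nu/nu mice carrying established K562 xenografts received oral treatment once daily at 25.0 or 50.0 mg/kg/d, or vehicle, starting when tumours reached 200 to 400 mm3. There were 5 animals per group and dosing lasted 16 days. Body weight was expressed relative to initial weight (set as 100%), and mortality was recorded. Data are given as mean ± SEM.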

K562 [12] = test: Antiproliferative activity against human K562 cells xenografted in nu/nu mouse at 25 and 50 mg/kg/day, qd administered through oral gavage measured after 16 days by hematoxylin/eosin staining-based assay; format: functional, organism-based
How it was run: (§3)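 Female nu/nu mice bore established K562 xenografts and received daily oral dosing at 25.0 or 50.0 mg/kg/d, or vehicle, starting when tumors reached 200 to 400 mm3, for 16 days. Groups had 5 animals; data are mean ± SEM. Tumor size and body weight were normalized to initial values, and final tumor weight was recorded. Tumor tissue was stained with HE, Ki-67 and TUNEL.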

K562 [13] = test: Induction of apoptosis in human K562 cells xenografted in nu/nu mouse at 25 and 50 mg/kg/day, qd administered through oral gavage measured after 16 days by TUNEL staining-based assay; format: functional, organism-based; how it was run: as §3
[14] = biological target: T4, Discoidin domain-containing receptor 2 (Homo sapiens) (UniProt Q16832); test: Inhibition of partial length human wild type DDR2 expressed in mammalian expression system assessed as residual activity at 1 uM relative to control
T4 sequence (whole entry): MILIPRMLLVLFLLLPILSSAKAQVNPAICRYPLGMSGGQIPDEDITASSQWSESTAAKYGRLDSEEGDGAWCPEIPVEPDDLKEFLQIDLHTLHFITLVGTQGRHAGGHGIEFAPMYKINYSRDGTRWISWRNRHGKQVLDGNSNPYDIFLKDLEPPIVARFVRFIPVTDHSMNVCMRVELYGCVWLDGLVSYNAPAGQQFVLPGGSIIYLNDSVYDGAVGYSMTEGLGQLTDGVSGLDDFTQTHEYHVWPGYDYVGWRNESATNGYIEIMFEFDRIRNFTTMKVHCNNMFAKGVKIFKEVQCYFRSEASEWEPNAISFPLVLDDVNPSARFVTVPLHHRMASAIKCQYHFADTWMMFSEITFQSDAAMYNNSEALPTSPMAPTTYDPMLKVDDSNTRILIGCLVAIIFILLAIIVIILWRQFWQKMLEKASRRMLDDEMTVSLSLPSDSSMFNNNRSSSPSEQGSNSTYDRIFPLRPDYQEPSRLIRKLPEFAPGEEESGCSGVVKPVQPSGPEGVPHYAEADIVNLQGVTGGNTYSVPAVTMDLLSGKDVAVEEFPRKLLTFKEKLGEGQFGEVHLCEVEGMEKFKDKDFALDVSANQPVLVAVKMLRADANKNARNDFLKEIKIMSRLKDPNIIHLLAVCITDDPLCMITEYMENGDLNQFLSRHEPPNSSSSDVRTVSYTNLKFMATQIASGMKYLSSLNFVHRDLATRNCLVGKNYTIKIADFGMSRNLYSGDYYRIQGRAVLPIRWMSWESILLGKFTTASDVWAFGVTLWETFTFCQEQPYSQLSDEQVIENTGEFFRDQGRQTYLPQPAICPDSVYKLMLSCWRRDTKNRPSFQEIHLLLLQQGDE

[15] = biological target: T1, Mitogen-activated protein kinase 14; test: Inhibition of full length human wild type p38-alpha expressed in bacterial expression system assessed as residual activity at 1 uM relative to control
[16] = biological target: Transcription factor ETV6/Tyrosine-protein kinase ABL1 (Homo sapiens) (UniProt P00519+P41212); settings: BaF3
[17] = biological target: T3, Proto-oncogene tyrosine-protein kinase Src; settings: BaF3
[18] = biological target: T4, Discoidin domain-containing receptor 2 (Homo sapiens); settings: BaF3
[19] = biological target: Tyrosine-protein kinase Lck (Homo sapiens) (UniProt P06239); settings: BaF3
Tyrosine-protein kinase Lck (Homo sapiens), sequence (P06239 2-509 limits assumed): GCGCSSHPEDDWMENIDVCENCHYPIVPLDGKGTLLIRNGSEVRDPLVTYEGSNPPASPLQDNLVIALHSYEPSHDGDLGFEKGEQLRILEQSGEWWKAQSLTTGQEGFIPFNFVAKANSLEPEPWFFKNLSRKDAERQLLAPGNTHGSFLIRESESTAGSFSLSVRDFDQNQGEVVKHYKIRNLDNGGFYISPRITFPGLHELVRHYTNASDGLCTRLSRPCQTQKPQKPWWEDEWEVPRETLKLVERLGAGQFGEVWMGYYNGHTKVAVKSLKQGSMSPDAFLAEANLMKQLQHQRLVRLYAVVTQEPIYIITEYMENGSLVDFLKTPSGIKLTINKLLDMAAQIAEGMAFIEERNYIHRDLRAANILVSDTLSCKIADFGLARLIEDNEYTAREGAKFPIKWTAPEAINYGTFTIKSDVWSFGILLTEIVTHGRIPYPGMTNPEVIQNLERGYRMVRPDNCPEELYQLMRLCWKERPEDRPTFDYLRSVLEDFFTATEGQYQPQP

[20] = biological target: Tyrosine-protein kinase HCK (Homo sapiens) (UniProt P08631); settings: BaF3
[21] = system: Bcr/Abl fusion protein (Homo sapiens), P00519+P11274 [Q252H]; settings: BaF3
[22] = system: Bcr/Abl fusion protein (Homo sapiens), P00519+P11274 [Y253F]; settings: BaF3
BaF3 = settings: Homo sapiens

For CNc1nc(Nc2ccc(C)c(N)c2)ncc1C(=O)Nc1cc(NC(=O)c2cccc(C(F)(F)F)c2)ccc1C, the GI50 (K562 [1]) was 0.014 µM, the IC50 [2] was 0.457 µM and the IC50 [3] was > 10 µM. The IC50 [4] was 0.062 µM, the GI50 [5] was > 10 µM and the inhibition [6] was “Dose-dependent effect”. The inhibition [7] was “Dose-dependent effect”, the inhibition [8] was “Active” and the inhibition [9] was “inactive”. The Cmax [10] was 368 ng/mL, the AUC(0-t) [11] was 636 ng·h/mL and the Activity (Mus musculus) was “Non-toxic”. For the same compound, the Activity (K562 [12]) was “Active”, the Activity (K562 [13]) was “Active” and the Activity [14] was 0%. It also gave an Activity [15] of 0%, a GI50 [16] of 0.053 µM and a GI50 [17] of 0.2 µM. For the same compound, the GI50 [18] was > 10 µM, the GI50 [19] was 0.6 µM and the GI50 [20] was 0.98 µM. It also gave a GI50 [21] of 0.14 µM, a GI50 [22] of 0.363 µM and a GI50 (BaF3) of 9.25 µM.
